# Shown are actives, neighbours in structure and some others; about 1.9% of the full set was active somewhere.
# IMP-1 inh-1: blocks Pseudomonas aeruginosa IMP-1 metallo-beta-lactamase. inhibition, % at 5.6 µM. hit rate 0.45% among 290,000. purified IMP-1, nitrocefin hydrolysis, epi-absorbance fluorescence. AID 1556;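 active = inhibition above the mean plus 3 SD of all compounds in the same screening run, cut at about 4.5% in these data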;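 note: 0% = IMP-1 with DMSO and 100% = DMSO wells lacking enzyme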
#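 System: purified IMP-1 / Input: IMP-1 dispensed at 0.2 nM / Medium: 50 mM HEPES pH 7.1, 50 µM ZnSO4, 0.05% Brij 35 / Timing: 15 min enzyme–compound preincubation, then 25 min nitrocefin reaction, 25 °C / Technique: plate fluorescence quenching by hydrolysis product, ex 480/em 530 nm / Repeats: singlicate testing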
# VIM-2 inh: blocks Pseudomonas aeruginosa VIM-2 metallo-beta-lactamase | purified VIM-2, nitrocefin hydrolysis, epi-absorbance fluorescence | inhibition, % at 5.6 µM | hit rate 0.89% among 290,000 | AID 1527;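 active = inhibition above the mean of all tested compounds plus 3 SD, cutoff set per screening run, cut at about 7.5% in these data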;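 note: red hydrolysis product quenches plate fluorescence so inhibitors raise well fluorescence; 0% = enzyme with DMSO and 100% = DMSO without enzyme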
# NS3 helicase inh: blocks Hepatitis C virus NS3 helicase unwinding; NS3 helicase DNA unwinding, Cy5 molecular beacon fluorescence; inhibition, % at 10.9 µM; hit rate 0.56% among 290,000;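 active = inhibition above the mean of all tested compounds plus 3 SD, set per campaign, cut at about 35% in these data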;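 note: 0% = DMSO wells and 100% = thioflavine S control wells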
#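 Assay system: hepatitis C virus NS3 helicase domain fragment enzyme. Also added: annealed dual-labelled DNA beacon duplex, ATP-started. Timing: 1 h reaction at 25 °C, ATP-initiated. Technique: Cy5 fluorescence at 0 and 60 min, beacon hairpin quenching. Evaluation: % inhibition of unwinding. Replication: one well per compound.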
# FID counter: fluorescent intercalator displacement, NS3 helicase counter-screen; AID 1845; inhibition, % at 7.9 µM; DNA fluorescent intercalator displacement, fluorescence; hit rate 0.17% among 290,000; in the data active = inhibition above about 37%;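 note: 0% = vehicle and 100% = reference compound; higher means more ethidium bromide displaced from hairpin DNA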
# IMP-1 inh-2: selectivity counter-screen for VIM-2 inhibitors: IMP-1 metallo-beta-lactamase inhibitors; shares compounds with VIM-2 inh; inhibition, % at 5.6 µM; 1,300 tested, under 10 active; AID 1856; purified IMP-1, nitrocefin hydrolysis, epi-absorbance fluorescence; call rule not given here;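 note: 0% = enzyme with vehicle and 100% = vehicle without enzyme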
# VIM-2 FRET inh: inhibits VIM-2 in FRET assay to exclude epi-absorbance artifacts; hit rate 23% among 1,300; purified VIM-2, CCF2 FRET substrate hydrolysis; AID 1857; inhibition, % at 5.6 µM; shares compounds with VIM-2 inh;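 active = inhibition above the mean of all tested compounds plus 3 SD, cut at about 19% in these data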;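 note: 0% = VIM-2 plus DMSO and 100% = no enzyme wells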
# TEM-1 inh: blocks E. coli TEM-1 beta-lactamase in VIM-2 selectivity screen. shares compounds with VIM-2 inh. Purified TEM-1, nitrocefin hydrolysis, epi-absorbance fluorescence. inhibition, % at 5.6 µM. hit rate 3% among 1,300. AID 1866;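 active = inhibition above that campaign's mean inhibition plus 3 SD, cut at about 0.46% in these data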;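 note: 0% = TEM-1 with DMSO and 100% = TEM-1 with 100 µM potassium clavulanate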
# Target sequence (P62593 whole entry, looked up): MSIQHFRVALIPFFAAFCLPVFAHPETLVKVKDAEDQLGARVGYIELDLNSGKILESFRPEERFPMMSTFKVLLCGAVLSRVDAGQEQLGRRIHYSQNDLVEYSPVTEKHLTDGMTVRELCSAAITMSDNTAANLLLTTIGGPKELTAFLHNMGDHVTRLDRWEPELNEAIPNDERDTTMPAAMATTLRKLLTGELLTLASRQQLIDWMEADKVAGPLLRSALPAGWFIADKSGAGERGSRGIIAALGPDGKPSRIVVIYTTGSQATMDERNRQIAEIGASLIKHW
# VIM-2 confirm 2: confirmation of P. aeruginosa VIM-2 metallo-beta-lactamase inhibitors; hit rate 96% among 1,300; shares compounds with VIM-2 inh; inhibition, % at 5.6 µM; AID 2187; purified VIM-2, nitrocefin hydrolysis, epi-absorbance;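 active = inhibition of the VIM-2 beta-lactamase enzyme above about 11% from the earlier first-round screen, limit read from the data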;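 note: 0% = VIM-2 with DMSO and 100% = buffer wells without enzyme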
# An asterisk follows results filed as active.
SMILES,IMP-1 inh-1,VIM-2 inh,NS3 helicase inh,FID counter,others
C=CCN(CC=C)Cc1c(O)ccc2c1oc(=O)c1ccccc12,-1.9,17.3*,15.1,4.1,IMP-1 inh-2=-2.9;VIM-2 FRET inh=-20.9;TEM-1 inh=-4.8;VIM-2 confirm 2=44.0*
COc1ccc(-c2nnc3ccc(SC)nn23)cc1,-3.8,8.2*,1.3,-5.8,
O=C(c1ccccc1)c1ccc(N2CCNCC2)cc1,-3.4,18.2*,-0.2,-2.0,IMP-1 inh-2=-2.9;VIM-2 FRET inh=-3.7;TEM-1 inh=-3.8;VIM-2 confirm 2=45.6*
COc1ccc(N2CCN(C(=O)c3ccc(CS(=O)(=O)c4ccc(Br)cc4)o3)CC2)cc1,-3.2,-2.2,3.3,-10.9,
ClC(Cl)(Cl)c1nc(N/N=C/c2ccncc2)c2ccccc2n1,-3.7,34.0*,-5.2,2.2,IMP-1 inh-2=-2.9;VIM-2 FRET inh=-4.1;TEM-1 inh=-5.6;VIM-2 confirm 2=64.8*
c1ccc(CN2CCN(CCCNc3ccc4nnc(-c5ccccc5)n4n3)CC2)cc1,-2.0,62.4*,-17.1,15.1,IMP-1 inh-2=-0.2;VIM-2 FRET inh=4.0;TEM-1 inh=0.8*;VIM-2 confirm 2=76.1*
N#C/C(=C(/O)CCl)c1nc2ccccc2[nH]1,0.3,49.7*,6.1,1.6,IMP-1 inh-2=-2.7;VIM-2 FRET inh=-12.2;TEM-1 inh=-6.8;VIM-2 confirm 2=35.8*
Cc1cccc2nc(-c3ccco3)c(Nc3ccccc3)n12,-3.8,-2.1,4.0,-7.7,
COC(=O)c1ccc(CSc2ccc3nnc(-c4ccc(F)cc4)n3n2)o1,-1.1,0.8,-5.0,-16.2,
COc1ccc2ccccc2c1C(O)c1nccn1C (configuration not stated),0.5,12.6*,12.3,45.5*,IMP-1 inh-2=-0.4;VIM-2 FRET inh=-1.6;TEM-1 inh=-1.3;VIM-2 confirm 2=11.2*
CC(C)Cn1c(N)c(C(=O)COC(=O)c2ccc([N+](=O)[O-])o2)c(=O)n(C)c1=O,-2.7,-2.6,-6.4,1.2,
COc1cccc(NC(=O)CSc2ccc3nnc(CCNC(=O)c4ccccc4)n3n2)c1,-4.3,-1.2,3.9,-30.6,
Cc1ccc2nc3c(cc(C(=O)NCCc4ccccc4)c(=N)n3CCN3CCOCC3)c(=O)n2c1,-4.3,0.0,0.2,-15.9,
Cc1n[nH]c(C)c1N1C(=O)c2cccc3c(Br)ccc(c23)C1=O,0.9,29.0*,3.8,-25.2,IMP-1 inh-2=-3.2;VIM-2 FRET inh=-3.9;TEM-1 inh=-5.6;VIM-2 confirm 2=33.4*
CN(C)c1ccc(/C=N/N(CCC(=O)NC(C)(C)C)C2=NS(=O)(=O)c3ccccc32)cc1,-3.2,19.7*,-5.5,-13.1,IMP-1 inh-2=-3.8;VIM-2 FRET inh=-0.9;TEM-1 inh=-7.2;VIM-2 confirm 2=3.6
O=C1NC(Cc2ccccc2)C(=O)N1CC(=O)N1CCCc2ccccc21 (configuration not stated),0.6,-0.6,9.0,-19.0,
Cc1ccc(CSc2ccc3nnc(-c4ccccn4)n3n2)cc1,-3.1,21.2*,-0.2,-32.0,IMP-1 inh-2=-3.6;VIM-2 FRET inh=-3.1;TEM-1 inh=-5.7;VIM-2 confirm 2=34.0*
Cc1c(CC(=O)O)c(=O)oc2c(C)c3occ(-c4ccccc4)c3cc12,1.3,15.1*,-6.5,-9.1,IMP-1 inh-2=0.7;VIM-2 FRET inh=1.8;TEM-1 inh=-10.3;VIM-2 confirm 2=20.8*
COc1cc(CNCCNCC(C)O)ccc1OCc1ccc(Cl)nc1 (configuration not stated),-2.9,38.5*,2.5,25.4,IMP-1 inh-2=-3.5;VIM-2 FRET inh=-2.5;TEM-1 inh=-4.4;VIM-2 confirm 2=32.1*
Cc1ccc(/C=C2/C(=O)N=C(N)N2C)s1,-0.1,-2.9,5.8,-2.5,
COc1cc(OC)c(-c2nn3c(-c4ccco4)nnc3s2)cc1OC,4.0,35.8*,24.2,-40.4,IMP-1 inh-2=-2.4;VIM-2 FRET inh=-4.9;TEM-1 inh=-3.8;VIM-2 confirm 2=42.1*
Cc1c(C(=O)Nc2c(F)cc(F)cc2Br)sc2ncn(CC(=O)N3CCCC3)c(=O)c12,-0.7,-3.8,2.5,-27.3,
COc1cc(-c2nn3c(-c4ccccc4)nnc3s2)cc(OC)c1OC,-3.0,18.1*,3.4,-10.2,IMP-1 inh-2=-2.4;VIM-2 FRET inh=38.5*;TEM-1 inh=-5.4;VIM-2 confirm 2=36.5*
Cc1cc(C)n(-c2nc3ccccc3s2)n1,-2.1,-4.0,7.1,0.2,
Cc1cc(=O)n2c3ccccc3n(CC(O)CN3CCN(CCO)CC3)c2c1C#N (configuration not stated),-3.5,22.2*,7.4,15.8,IMP-1 inh-2=-4.6;VIM-2 FRET inh=0.2;TEM-1 inh=-10.2;VIM-2 confirm 2=37.6*
SMILES,IMP-1 inh-1,VIM-2 inh,NS3 helicase inh,FID counter,others
O=C(O)c1ccccc1/C=N/n1c(C2CCCCC2)n[nH]c1=S,-2.1,15.3*,-0.6,-2.0,IMP-1 inh-2=-2.5;VIM-2 FRET inh=31.7*;TEM-1 inh=-5.8;VIM-2 confirm 2=21.2*
Cc1cnc(C(=O)OCC(=O)c2ccc(-c3ccccc3)cc2)cn1,-0.8,-0.8,7.0,-29.5,
CCOC(=O)CN(c1ccccn1)S(=O)(=O)c1ccc(OC)cc1,-1.7,-2.5,2.9,-2.6,
C=CCn1c(CSc2ccc(C)cc2)n[nH]c1=S,-0.6,-0.5,4.3,-23.1,
N#CC1=C2SCN(c3ccccc3)CN2C(=O)CC1c1ccccc1Cl (configuration not stated),-1.6,-0.3,18.1,-18.9,
CCn1c(SCC(=O)N2CCN(C)CC2)nc2c1c(=O)n(C)c(=O)n2C,-1.9,54.5*,-0.7,-5.0,IMP-1 inh-2=-3.9;VIM-2 FRET inh=-3.5;TEM-1 inh=-5.1;VIM-2 confirm 2=63.0*
CCCNc1c(NC(C)=O)c(=O)oc2ccccc12,-3.5,-1.9,1.9,-3.1,
Cc1nc2ccc(NC(=O)N3CCSCC3)cc2nc1C,-3.6,16.2*,6.3,-1.8,IMP-1 inh-2=-2.8;VIM-2 FRET inh=3.4;TEM-1 inh=-6.2;VIM-2 confirm 2=4.4
Cc1ccc(O)c(CNc2nccs2)c1,-1.1,-1.2,-1.7,-2.8,
CC(=O)NC1(C(F)(F)F)C(=O)Nc2c1c(=O)[nH]c(=O)n2CCc1ccccc1 (configuration not stated),-2.1,-1.6,15.4,-1.5,
CCOC(=O)c1sc(-c2ccc(Cl)cc2)nc1O,-0.2,-1.1,20.2,-16.1,
CCN(CC(=O)Nc1cccc(C#N)c1)CC(=O)Nc1cccc(OC)c1,0.3,0.6,-1.4,-13.9,
Cc1cc(C)nc(NS(=O)(=O)c2ccc(NC(=O)c3ccc(S(=O)(=O)N(C)C)cc3)cc2)n1,-7.2,-0.6,-5.8,-23.3,
O=C(O)c1ccc2c3c(cccc13)C(=O)N(c1ccccc1)C2=O,1.2,2.1,18.4,-0.1,
O=C1c2ccccc2-c2c1cccc2C(=O)N1CCN(C(=O)c2ccco2)CC1,-2.4,-3.4,12.3,-5.3,
Cc1cc(Br)cc(Cl)c1OC(=O)c1ccncc1,-3.2,-0.3,-8.7,-18.0,
CC(=O)c1nn(-c2cccc(Br)c2)cc1C(=O)c1ccco1,-4.5,0.5,8.0,-2.8,
CC(=O)c1c(Cl)nc2cccc3c2c1-c1ccccc1C3=O,-2.5,20.4*,9.8,8.8,IMP-1 inh-2=-0.5;VIM-2 FRET inh=0.4;TEM-1 inh=-0.5;VIM-2 confirm 2=31.4*
CCc1cc(=O)oc2cc(C)cc(OCC(=O)NCCCN3CCOCC3)c12,-0.8,14.2*,3.8,9.0,IMP-1 inh-2=-2.6;VIM-2 FRET inh=-1.1;TEM-1 inh=-6.0;VIM-2 confirm 2=22.0*
O=C1N(Cc2ccccc2)c2ccc(Cl)cc2C12OCCO2,-0.7,-0.3,-5.1,-17.1,
COc1ccc(CNC[C@@H](CCCCN(C)Cc2ccc(OC)cc2)N2C[C@H](c3ccccc3)N(CCc3ccc(Cl)c(Cl)c3)C(=O)C2=O)cc1,-2.4,-3.6,-57.3,37.2*,
Cc1cccc(NC(=O)CCNC(=O)c2ccc(Br)cc2)c1C,-3.1,-1.2,3.5,-14.8,
CCOc1ccc(C2=C(C=C(C#N)C#N)C(c3ccccc3)c3ccccc3O2)cc1 (configuration not stated),-3.2,-1.8,-3.1,-11.5,

# Screening data deposited in PubChem by The Scripps Research Institute Molecular Screening Center.
